Results from ChEMBL document CHEMBL4138072, “Identification of mitoxantrone as a new inhibitor of ROS1 fusion protein in non-small cell lung cancer cells” (Medchemcomm, 2017).
The source made the active and inactive calls. The rule behind the calls is not given here.

Legend:
HCC78 [1] = experiment: Induction of apoptosis in human HCC78 cells assessed as early apoptotic cells level at 2.5 uM incubated fro 48 hrs by Annexin-V FITC and propidium iodide staining based flow cytometry (reference value: 6.33%); format: functional
[2] = molecular target: T1, Proto-oncogene tyrosine-protein kinase ROS (Homo sapiens, UniProt P08922); settings: HCC78, 2.5 uM
T1 sequence (P08922 whole entry): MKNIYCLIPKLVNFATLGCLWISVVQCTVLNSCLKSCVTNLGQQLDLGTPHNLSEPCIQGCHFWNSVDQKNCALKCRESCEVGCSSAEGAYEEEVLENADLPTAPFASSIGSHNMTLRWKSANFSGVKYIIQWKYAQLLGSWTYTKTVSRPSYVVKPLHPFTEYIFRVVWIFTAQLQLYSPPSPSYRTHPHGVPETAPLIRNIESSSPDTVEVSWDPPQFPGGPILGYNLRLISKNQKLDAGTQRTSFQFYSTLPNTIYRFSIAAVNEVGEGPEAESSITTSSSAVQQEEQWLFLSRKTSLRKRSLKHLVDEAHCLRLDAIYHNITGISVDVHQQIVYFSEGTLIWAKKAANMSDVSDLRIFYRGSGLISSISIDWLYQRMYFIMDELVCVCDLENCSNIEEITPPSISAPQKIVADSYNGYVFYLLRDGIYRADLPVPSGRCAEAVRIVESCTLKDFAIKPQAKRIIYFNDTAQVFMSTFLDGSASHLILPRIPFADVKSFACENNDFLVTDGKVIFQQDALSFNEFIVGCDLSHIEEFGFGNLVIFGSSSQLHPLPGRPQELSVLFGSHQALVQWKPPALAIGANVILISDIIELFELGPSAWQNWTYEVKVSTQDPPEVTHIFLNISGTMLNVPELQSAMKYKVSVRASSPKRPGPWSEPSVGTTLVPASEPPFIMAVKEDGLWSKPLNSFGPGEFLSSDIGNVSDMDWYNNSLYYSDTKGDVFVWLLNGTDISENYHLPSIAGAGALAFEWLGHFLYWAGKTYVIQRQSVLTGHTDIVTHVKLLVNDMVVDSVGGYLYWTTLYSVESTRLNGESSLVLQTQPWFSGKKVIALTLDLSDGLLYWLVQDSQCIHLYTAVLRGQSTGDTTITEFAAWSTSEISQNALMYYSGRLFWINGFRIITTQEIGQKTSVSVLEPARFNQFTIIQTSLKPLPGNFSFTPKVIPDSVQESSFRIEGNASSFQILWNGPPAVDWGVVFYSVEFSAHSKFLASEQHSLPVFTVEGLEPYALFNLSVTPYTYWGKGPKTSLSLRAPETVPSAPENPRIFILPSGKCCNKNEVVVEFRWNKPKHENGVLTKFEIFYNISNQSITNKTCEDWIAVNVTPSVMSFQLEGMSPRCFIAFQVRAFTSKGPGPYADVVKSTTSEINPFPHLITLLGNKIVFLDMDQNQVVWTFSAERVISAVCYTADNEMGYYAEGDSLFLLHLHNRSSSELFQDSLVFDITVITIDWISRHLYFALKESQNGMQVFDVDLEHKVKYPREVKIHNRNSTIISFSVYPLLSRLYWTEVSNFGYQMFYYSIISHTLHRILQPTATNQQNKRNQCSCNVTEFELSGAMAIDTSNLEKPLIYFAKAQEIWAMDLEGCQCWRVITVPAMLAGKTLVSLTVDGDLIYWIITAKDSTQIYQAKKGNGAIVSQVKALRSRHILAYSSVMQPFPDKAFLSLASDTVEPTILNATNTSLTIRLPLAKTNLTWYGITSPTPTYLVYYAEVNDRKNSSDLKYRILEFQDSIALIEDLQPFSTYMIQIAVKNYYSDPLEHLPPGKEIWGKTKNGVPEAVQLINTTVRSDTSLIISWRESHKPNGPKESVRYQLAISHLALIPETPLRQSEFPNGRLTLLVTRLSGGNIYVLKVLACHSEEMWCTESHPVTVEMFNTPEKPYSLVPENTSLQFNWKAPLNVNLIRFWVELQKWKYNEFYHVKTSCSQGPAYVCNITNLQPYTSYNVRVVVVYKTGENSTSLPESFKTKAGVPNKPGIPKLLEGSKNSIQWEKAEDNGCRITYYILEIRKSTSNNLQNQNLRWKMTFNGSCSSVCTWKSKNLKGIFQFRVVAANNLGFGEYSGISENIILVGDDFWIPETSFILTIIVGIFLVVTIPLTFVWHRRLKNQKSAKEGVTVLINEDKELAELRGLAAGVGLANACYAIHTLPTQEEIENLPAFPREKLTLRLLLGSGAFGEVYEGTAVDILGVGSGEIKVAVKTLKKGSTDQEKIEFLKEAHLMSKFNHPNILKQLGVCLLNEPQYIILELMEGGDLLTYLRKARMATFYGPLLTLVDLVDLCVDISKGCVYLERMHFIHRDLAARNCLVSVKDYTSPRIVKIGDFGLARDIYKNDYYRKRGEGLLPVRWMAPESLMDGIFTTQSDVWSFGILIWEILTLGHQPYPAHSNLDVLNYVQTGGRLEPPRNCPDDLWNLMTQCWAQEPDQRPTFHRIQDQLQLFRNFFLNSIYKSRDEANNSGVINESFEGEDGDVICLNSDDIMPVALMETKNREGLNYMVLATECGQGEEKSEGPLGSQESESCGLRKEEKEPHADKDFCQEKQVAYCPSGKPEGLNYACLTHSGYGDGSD

HCC78 [3] = experiment: Induction of apoptosis in human HCC78 cells assessed as necrotic cells level at 2.5 uM incubated fro 48 hrs by Annexin-V FITC and propidium iodide staining based flow cytometry (reference value: 0.06%); format: functional
[4] = molecular target: T1, Proto-oncogene tyrosine-protein kinase ROS; settings: HCC78, 2.5 uM; remark: listed apart in the source
[5] = molecular target: T1, Proto-oncogene tyrosine-protein kinase ROS; settings: HCC78, 2.5 uM; remark: listed apart in the source
HCC78 [6] = experiment: Induction of apoptosis in human HCC78 cells assessed as viable cells level at 2.5 uM incubated fro 48 hrs by Annexin-V FITC and propidium iodide staining based flow cytometry (reference value: 80.8%); format: functional
HCC78 [7] = experiment: Induction of apoptosis in human HCC78 cells assessed as late apoptotic cells level at 2.5 uM incubated fro 48 hrs by Annexin-V FITC and propidium iodide staining based flow cytometry (reference value: 13.8%); format: functional
[8] = molecular target: T1, Proto-oncogene tyrosine-protein kinase ROS; settings: HCC78, 2.5 uM; remark: listed apart in the source
[9] = molecular target: T1, Proto-oncogene tyrosine-protein kinase ROS; experiment: Inhibition of ROS1 phosphorylation in human HCC78 cells incubated for 48 hrs by Western blot method; format: cell-based
Summary of the method: (§1)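 HCC78 cells plated overnight in 6-well plates, treated for 48 h, then lysed in RIPA buffer with protease/phosphatase inhibitors. Equal protein loaded for SDS-PAGE and transferred to nitrocellulose. Blocked in 5% milk/TBST, probed overnight at 4 °C for p-ROS1, ROS1, p-STAT3, STAT3, p-AKT, AKT, p-ERK, ERK and GAPDH, and detected with fluorescent secondary antibodies on an infrared scanner.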

HCC78 [10] = experiment: Induction of apoptosis in human HCC78 cells assessed as late apoptotic cells level at 10 nM incubated fro 48 hrs by Annexin-V FITC and propidium iodide staining based flow cytometry (reference value: 13.8%); format: functional
HCC78 [11] = experiment: Induction of apoptosis in human HCC78 cells assessed as late apoptotic cells level at 20 nM incubated fro 48 hrs by Annexin-V FITC and propidium iodide staining based flow cytometry (reference value: 13.8%); format: functional
HCC78 [12] = experiment: Induction of apoptosis in human HCC78 cells assessed as early apoptotic cells level at 20 nM incubated fro 48 hrs by Annexin-V FITC and propidium iodide staining based flow cytometry (reference value: 6.33%); format: functional
HCC78 [13] = experiment: Induction of apoptosis in human HCC78 cells assessed as early apoptotic cells level at 5 nM incubated fro 48 hrs by Annexin-V FITC and propidium iodide staining based flow cytometry (reference value: 6.33%); format: functional
CCD 19Lu = experiment: Cytotoxicity in human CCD-19Lu cells assessed as reduction in cell viability incubated for 72 hrs by MTT assay; format: cell-based
[14] = molecular target: T1, Proto-oncogene tyrosine-protein kinase ROS; experiment: Inhibition of ROS1 in human HCC78 cells assessed as reduction in AKT phosphorylation incubated for 48 hrs by Western blot method; format: cell-based; summary of the method: as §1
HCC78 [15] = experiment: Induction of apoptosis in human HCC78 cells assessed as viable cells level at 10 nM incubated fro 48 hrs by Annexin-V FITC and propidium iodide staining based flow cytometry (reference value: 80.8%); format: functional
HCC78 [16] = experiment: Induction of apoptosis in human HCC78 cells assessed as necrotic cells level at 10 nM incubated fro 48 hrs by Annexin-V FITC and propidium iodide staining based flow cytometry (reference value: 0.06%); format: functional
HCC78 [17] = experiment: Cytotoxicity in human HCC78 cells assessed as reduction in cell viability incubated for 72 hrs by MTT assay; format: functional, cell-based; settings: HCC78, 72 h
Summary of the method: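 3000 cells per well, allowed to adhere overnight, then exposed to DMSO or a concentration series for 72 h. MTT (5 mg/ml stock) added for a further 4 h, and crystals dissolved in 10% SDS/0.1 mM HCl. A570 read. Viability expressed relative to untreated controls from at least 3 independent experiments. HCC78 cells were grown in RPMI-1640 with 10% FBS and penicillin/streptomycin at 37 °C under 5% CO2.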

HCC78 [18] = experiment: Induction of apoptosis in human HCC78 cells assessed as late apoptotic cells level at 5 nM incubated fro 48 hrs by Annexin-V FITC and propidium iodide staining based flow cytometry (reference value: 13.8%); format: functional
HCC78 [19] = experiment: Induction of apoptosis in human HCC78 cells assessed as necrotic cells level at 20 nM incubated fro 48 hrs by Annexin-V FITC and propidium iodide staining based flow cytometry (reference value: 0.06%); format: functional
HCC78 [20] = experiment: Induction of apoptosis in human HCC78 cells assessed as viable cells level at 20 nM incubated fro 48 hrs by Annexin-V FITC and propidium iodide staining based flow cytometry (reference value: 80.8%); format: functional
HCC78 [21] = experiment: Induction of apoptosis in human HCC78 cells incubated fro 48 hrs by Annexin-V FITC and propidium iodide staining based flow cytometry; format: functional, cell-based
[22] = molecular target: T1, Proto-oncogene tyrosine-protein kinase ROS; experiment: Inhibition of ROS1 (unknown origin) using poly (Glu,Tyr)4:1 substrate and ATP incubated for 60 mins by ELISA
Summary of the method: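 Purified recombinant ROS1 on poly(Glu,Tyr)4:1-coated wells (20 μg/ml coating). Reaction run in HEPES pH 7.4 buffer with MgCl2, MnCl2, Na3VO4 and DTT, with 10 μmol/l ATP solution and compound in 1% DMSO, 60 min at 37 °C. Phosphotyrosine detected by PY99 antibody, then HRP anti-mouse IgG and o-phenylenediamine, read at A490. Inhibition calculated as % of DMSO control. IC50 derived from curves in two experiments.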

HCC78 [23] = experiment: Induction of apoptosis in human HCC78 cells assessed as necrotic cells level at 5 nM incubated fro 48 hrs by Annexin-V FITC and propidium iodide staining based flow cytometry (reference value: 0.06%); format: functional
[24] = molecular target: T1, Proto-oncogene tyrosine-protein kinase ROS; experiment: Inhibition of ROS1 in human HCC78 cells assessed as reduction in ERK phosphorylation incubated for 48 hrs by Western blot method; format: cell-based; summary of the method: as §1
HCC78 [25] = experiment: Induction of apoptosis in human HCC78 cells assessed as viable cells level at 5 nM incubated fro 48 hrs by Annexin-V FITC and propidium iodide staining based flow cytometry (reference value: 80.8%); format: functional
[26] = molecular target: T1, Proto-oncogene tyrosine-protein kinase ROS; experiment: Inhibition of ROS1 in human HCC78 cells assessed as reduction in STAT3 phosphorylation incubated for 48 hrs by Western blot method; format: cell-based; summary of the method: as §1
HCC78 [27] = experiment: Induction of apoptosis in human HCC78 cells assessed as early apoptotic cells level at 10 nM incubated fro 48 hrs by Annexin-V FITC and propidium iodide staining based flow cytometry (reference value: 6.33%); format: functional

C[C@@H](Oc1cc(-c2cnn(C3CCNCC3)c2)cnc1N)c1c(Cl)ccc(F)c1Cl [CRIZOTINIB]
Activity (HCC78 [1]): 27.3% | inhibition [2]: Active | Activity (HCC78 [3]): 0.662% | inhibition [4]: Active | inhibition [5]: Active | Activity (HCC78 [6]): 45.9% | Activity (HCC78 [7]): 27.2% | inhibition [8]: Active

O=C1c2c(O)ccc(O)c2C(=O)c2c(NCCNCCO)ccc(NCCNCCO)c21 [MITOXANTRONE]
inhibition [9]: Dose-dependent effect | Activity (HCC78 [10]): 18.7% | Activity (HCC78 [11]): 17.2% | Activity (HCC78 [12]): 19.7% | Activity (HCC78 [13]): 16.4% | IC50 (CCD 19Lu): > 160 nM | inhibition [14]: Dose-dependent effect | Activity (HCC78 [15]): 66.7% | Activity (HCC78 [16]): 0.076% | IC50 (HCC78 [17]): 13.8 nM | Activity (HCC78 [18]): 16.9% | Activity (HCC78 [19]): 0.048% | Activity (HCC78 [20]): 63.8% | Activity (HCC78 [21]): Dose-dependent effect | IC50 [22]: 3000 nM | Activity (HCC78 [23]): 0.089% | inhibition [24]: Dose-dependent effect | Activity (HCC78 [25]): 66.6% | inhibition [26]: Dose-dependent effect | Activity (HCC78 [27]): 18.6%
